Screening results as filed in PubChem BioAssay.
T cruzi growth-1: blocks T. cruzi growth in NIH3T3 culture | T. cruzi beta-gal in NIH3T3, GalScreen luminescence, 90 h | AID 624255 | 5.9% of 77,000 active | inhibition, % at 8.34 µM;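 active = mean inhibition above about 93%, with at least 55% of replicates each passing it, limit read from the data, passing the limit was not always enough; inconclusive = only one of those two conditions holds; inactive = neither condition holds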
IDH1 R132H inh: IDH1 R132H (human) inhibition; inhibition, % at 10 µM; IDH1 R132H reductase, diaphorase/resazurin fluorescence, 60 min; O75874; 0.18% of 70,000 active; in the data active = inhibition above about 34%; inconclusive = no clear call, values can overlap the other calls; inactive = below about 11%;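 also: 0% = DMSO and 100% = no enzyme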
Target sequence (O75874 whole entry R132H): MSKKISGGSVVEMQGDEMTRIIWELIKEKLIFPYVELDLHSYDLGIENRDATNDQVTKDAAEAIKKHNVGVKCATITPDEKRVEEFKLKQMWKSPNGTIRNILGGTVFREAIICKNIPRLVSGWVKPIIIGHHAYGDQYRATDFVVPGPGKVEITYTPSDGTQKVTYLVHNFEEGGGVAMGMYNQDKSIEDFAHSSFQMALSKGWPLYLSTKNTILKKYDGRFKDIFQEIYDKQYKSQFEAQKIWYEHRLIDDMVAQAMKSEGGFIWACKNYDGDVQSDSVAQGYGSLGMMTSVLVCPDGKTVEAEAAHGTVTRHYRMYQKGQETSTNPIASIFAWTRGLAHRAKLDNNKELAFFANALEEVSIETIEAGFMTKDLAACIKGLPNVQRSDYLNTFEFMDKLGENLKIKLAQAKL
Pf Dd2 inh: P. falciparum Dd2 growth inhibition; 2.3% of 94,000 active; SYBR Green, 72 h; active compounds read low; AID 1159554; activity change, % at 10 µM; in the data active = activity change below about -80%; inconclusive = no clear call, values can overlap the other calls
KDM4C inh: blocks human GASC-1 (KDM4C) demethylase activity | Q9H3R0 | GST-KDM4C 2-372, H3K9me3 peptide, LANCE TR-FRET | inhibition, % at 12.5 µM | 0.15% of 96,000 active;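 active = mean replicate inhibition above about 25%, with at least 55% of replicates also reaching it, limit read from the data, passing the limit was not always enough; inconclusive = only one of those two conditions met; inactive = neither condition met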
Target sequence (Q9H3R0 2-372 limits assumed): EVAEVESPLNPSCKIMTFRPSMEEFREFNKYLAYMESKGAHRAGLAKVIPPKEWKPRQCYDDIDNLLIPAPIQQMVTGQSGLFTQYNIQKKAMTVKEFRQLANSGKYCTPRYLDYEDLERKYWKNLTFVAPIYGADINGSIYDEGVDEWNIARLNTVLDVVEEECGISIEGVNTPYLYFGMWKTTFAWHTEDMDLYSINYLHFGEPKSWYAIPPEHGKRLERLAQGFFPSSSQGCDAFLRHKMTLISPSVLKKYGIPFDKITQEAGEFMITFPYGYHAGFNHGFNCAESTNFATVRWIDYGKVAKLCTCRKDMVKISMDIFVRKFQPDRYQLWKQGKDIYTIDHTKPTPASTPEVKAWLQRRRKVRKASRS
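material = GST-tagged GASC-1 (JMJD2C) catalytic fragment, aa 2-372 | amount = enzyme final amount 10 nM | medium = HEPES buffer, pH 7.5, plus ascorbate | also added = H3K9me3 peptide substrate, Fe(II), 2-oxoglutarate | dosing = single dose | times = 30 min demethylation and 1 h detection at room temperature | detection = LANCE TR-FRET | read-out basis = Fall in 671/618 emission ratio as inhibition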
T cruzi growth-2: blocks T. cruzi growth in NIH3T3 host cells; shares compounds with T cruzi growth-1; T. cruzi beta-gal in NIH3T3, GalScreen luminescence, 90 h; inhibition, % at 8.35 µM; 72% of 5,600 active; AID 651739;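 active = mean replicate inhibition above about 95% and at least 55% of replicates individually reaching it, limit read from the data; inconclusive = only one of the two criteria is met; inactive = neither criterion is met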
T cruzi growth-3: blocks T. cruzi growth in NIH3T3 host cells. shares compounds with T cruzi growth-1. T. cruzi beta-gal in NIH3T3, GalScreen luminescence, 90 h. inhibition, % at 2.09 µM. 21% of 5,600 active. AID 651740;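 active = mean inhibition above about 95%, with at least 55% of replicates also reaching it, limit read from the data; inconclusive = meets just one of the two conditions; inactive = meets neither condition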;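 also: plate controls were neutral control median for no effect and positive control median for full effect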
3T3 cytotox: cytotoxicity in mouse NIH/3T3 fibroblasts | shares compounds with T cruzi growth-1 | NIH/3T3 viability, CellTiter-Glo ATP luminescence, 90 h | cytotoxicity (signal decrease), % at 8.35 µM | 14% of 5,600 active;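 active = mean signal decrease across replicates above about 35% based on untreated-well scatter, with enough replicates individually passing, limit read from the data; inconclusive = no rule stated though some were filed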;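 also: 0% = median of neutral control wells and 100% = median of positive control wells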
3T3 cytotox 2: cytotoxicity in mouse NIH/3T3 fibroblasts | 56% of 5,600 active | shares compounds with T cruzi growth-1 | NIH/3T3 viability, CellTiter-Glo ATP luminescence, 90 h | inhibition, % at 24.9 µM;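 active = mean loss of cell viability signal at or above a set limit, and enough replicates individually reaching it; inconclusive = meets only the mean limit or only the replicate share; inactive = meets neither condition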;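 also: 0% = median of neutral control wells and 100% = median of positive control wells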
* = called active by the depositor; ? = inconclusive; . = no result given; + = active, no number. In the library only some 5.8% were active in any assay of this set; here they are far more common.

SMILES | T cruzi growth-1 | IDH1 R132H inh | Pf Dd2 inh | KDM4C inh | T cruzi growth-2 | T cruzi growth-3 | 3T3 cytotox | 3T3 cytotox 2
Cc1cccc(-c2ccc(C3[C@@H]4CN(Cc5ccccc5F)C[C@H]3N4)cc2)c1 (some centres undefined) | . | . | 7 | 1 | . | . | . | .
O=C(C[C@@H]1C[C@H]2c3cc(NS(=O)(=O)c4ccc(F)cc4)ccc3O[C@H]2[C@@H](CO)O1)N1CCc2ccccc2C1 | 117* | 0 | -27 | 0 | 88 | 24 | 11 | 1
CCCC#Cc1ccc([C@H]2[C@H](CO)N3CCCCN(C(=O)NC4CCCC4)C[C@@H]23)cc1 | ? | . | -36 | 1 | 86 | ? | 48* | 105*
C[C@H](CO)N1C[C@H](C)[C@@H](CN(C)CC2CC2)Oc2c(NC(=O)c3ccncc3)cccc2C1=O | 102* | -1 | 9 | . | 78 | 23 | -9 | ?
CC(C)C#Cc1cnc2c(c1)C(=O)N([C@@H](C)CO)C[C@H](C)[C@H](CN(C)C(=O)Nc1ccc(F)cc1)O2 | 102* | . | -34 | -2 | 46 | 40 | 30 | ?
C[C@H](CO)N1C[C@H](C)[C@@H](CN(C)C(=O)Nc2ccc3c(c2)OCO3)Oc2cc(C#Cc3ccccc3)ccc2S1(=O)=O | 131* | 1 | -71 | -2 | 104* | 71 | 4 | 13
C[C@H](CO)N1C[C@H](C)[C@H](CN(C)Cc2ccc(C(=O)Nc3ccccc3N)cc2)Oc2c(NC(=O)NC3CCCCC3)cccc2C1=O | . | . | . | -1 | . | . | . | .
COc1cccc(-c2ccc([C@H]3[C@H]4CN(S(=O)(=O)c5cccs5)CCCCN4[C@H]3CO)cc2)c1 | 75 | . | 10 | -1 | . | . | . | .
COc1ccc(C#Cc2cnc3c(c2)C(=O)N([C@@H](C)CO)C[C@@H](C)[C@H](CN(C)CC2CCCC2)O3)cc1 | 111* | -1 | -80 | . | 99* | 93 | 118* | 104*
Cc1ccccc1-c1ccc2c(c1)O[C@H](CN(C)Cc1ccncc1)[C@H](C)CN([C@@H](C)CO)S2(=O)=O | 97* | 4 | -55 | 2 | 107* | 75 | 52* | ?
OC[C@H]1[C@H](c2ccc(C#Cc3ccccc3)cc2)[C@@H]2CN(CC3CCOCC3)CCCCN12 | ? | . | -63 | -1 | 106* | 56 | 31 | 106*
C[C@@H]1CN([C@@H](C)CO)C(=O)c2cc(C#CCc3ccccc3)cnc2O[C@H]1CN(C)C(=O)C1CCCCC1 | 114* | . | -82* | 0 | 105* | 36 | -28 | 106*
Cc1ccc2nc(-c3ccccn3)cc(C(=O)NCc3ccccn3)c2c1 | . | -1 | . | . | . | . | . | .
C[C@H](CO)N1C[C@H](C)[C@H](CN(C)Cc2ccc(C(=O)Nc3ccccc3N)cc2)Oc2c(NC(=O)Nc3ccc(C(F)(F)F)cc3)cccc2C1=O | 87 | . | -77 | -2 | . | . | . | .
Cc1ccc(NC(=O)CSc2n[nH]c(N)n2)cc1Cl | . | 0 | . | . | . | . | . | .
O=C(C1CC1)N1CC[C@@H]2[C@H]1c1cc(-c3cccc(F)c3)ccc1N[C@@H]2CO | 115* | . | -23 | 4 | 105* | 103* | 4 | 28*
C[C@@H]1CCCCO[C@@H](CN(C)Cc2ccc3c(c2)OCO3)[C@@H](C)CN([C@@H](C)CO)C(=O)c2cc(NC(=O)Nc3cccc4ccccc34)ccc2O1 | ? | 1 | -47 | -1 | 102* | 106* | 14 | 21
C[C@@H]1CCCCO[C@@H](CN(C)Cc2ccncc2)[C@H](C)CN([C@@H](C)CO)C(=O)c2cc(NC(=O)Nc3ccc(C(F)(F)F)cc3)ccc2O1 | 86 | 1 | -15 | 2 | . | . | . | .
CC(NC(=O)c1ccccc1NC(=O)C1COc2ccccc2O1)c1ccccc1 (centres undefined) | . | 0 | . | . | . | . | . | .
O=c1[nH]c(CSc2nnc(-c3cccnc3)n2-c2ccccc2)nc2ccccc12 | . | 0 | . | . | . | . | . | .
C[C@@H]1CN([C@@H](C)CO)C(=O)c2c(c3ccccc3n2C)-c2ccccc2CO[C@H]1CN(C)S(=O)(=O)c1ccc(F)cc1 | 70 | . | -54 | 1 | . | . | . | .
CCN(CC(=O)O)S(=O)(=O)c1ccc2ccccc2c1 | . | 0 | . | . | . | . | . | .
C[C@H](CO)N1C[C@H](C)[C@@H](CN(C)Cc2ccccc2)Oc2cc(/C=C/c3ccccc3)ccc2S1(=O)=O | 70 | 0 | -56 | 3 | . | . | . | .
COc1ccc(C(=O)CSc2nc3cc(C)c(C)cc3[nH]2)cc1OC | . | -1 | . | . | . | . | . | .
COCc1cn(CC[C@H]2CC[C@@H](NC(=O)CCN3CCCCC3)[C@H](CO)O2)nn1 | -55 | 0 | 17 | 3 | . | . | . | .
SMILES | T cruzi growth-1 | IDH1 R132H inh | Pf Dd2 inh | KDM4C inh | T cruzi growth-2 | T cruzi growth-3 | 3T3 cytotox | 3T3 cytotox 2
CS(=O)(=O)N1[C@H](CO)[C@@H](c2ccc(C#CC3CCCC3)cc2)[C@@H]1C#N | 89 | . | -3 | -4 | . | . | . | .
Cc1cc(C(=O)Nc2cccc3c2O[C@H](CN(C)Cc2ccc(C(=O)Nc4ccccc4N)cc2)[C@H](C)CN([C@H](C)CO)C3=O)n(C)n1 | 103* | . | -60 | 2 | -49 | -59 | -10 | -13
C[C@@H]1CN([C@H](C)CO)S(=O)(=O)c2ccc(-c3cccc(C#N)c3)cc2O[C@@H]1CN(C)C(=O)Nc1cc(F)ccc1F | . | . | -32 | -3 | . | . | . | .
COc1ccccc1NC(=O)N1CCCCN2[C@@H](CO)[C@H](c3ccc(-c4ccccc4)cc3)[C@@H]2C1 | 102* | . | 2 | . | 100* | 74 | 45* | 103*
O=C(CSc1nc2ccccc2o1)Nc1ccc(Br)cc1Cl | . | 0 | . | . | . | . | . | .
C[C@H](CO)N1C[C@H](C)[C@@H](CN(C)C(=O)Nc2ccc(F)cc2)Oc2c(NC(=O)Nc3cccc4ccccc34)cccc2C1=O | 92 | -1 | -43 | 1 | . | . | . | .
CC(C)CC#Cc1cnc2c(c1)C(=O)N([C@@H](C)CO)C[C@@H](C)[C@@H](CN(C)C(=O)C1CCCCC1)O2 | 48 | 0 | 0 | 0 | . | . | . | .
C[C@H]1CN([C@@H](C)CO)S(=O)(=O)c2ccc(C#CC(C)(C)O)cc2O[C@H]1CN(C)Cc1ccccc1 | 77 | . | -32 | . | . | . | . | .
COC(=O)C[C@@H]1C[C@H]2c3cc(N(C)C)ccc3O[C@H]2[C@@H](CO)O1 | 50 | -2 | -6 | . | . | . | . | .
COCC#Cc1ccc2c(c1)O[C@@H](CN(C)Cc1cncnc1)[C@H](C)CN([C@@H](C)CO)S2(=O)=O | 106* | 0 | 8 | 0 | 106* | 89 | 10 | 36*
CC(=O)Nc1cccc(NC(=S)NCc2ccco2)c1 | . | 1 | . | . | . | . | . | .
Cc1c(/C=C2\SC(=Nc3ccccc3)N(C3CCCC3)C2=O)c2ccccc2n1CC(N)=O | . | 0 | . | . | . | . | . | .
C[C@@H]1CN([C@H](C)CO)S(=O)(=O)c2ccc(C3=CCCCC3)cc2O[C@H]1CN(C)C(=O)C1CCCCC1 | 109* | . | -54 | 9 | 105* | 56 | 27 | 105*
